Test results: ChEMBL document CHEMBL3232870, “Discovery of 3-(4-methanesulfonylphenoxy)-N-[1-(2-methoxy-ethoxymethyl)-1H-pyrazol-3-yl]-5-(3-methylpyridin-2-yl)-benzamide as a novel glucokinase activator (GKA) for the treatment of type 2 diabetes mellitus” (Bioorg Med Chem, 2014); call rule not given here

How the values were obtained:
Salmonella typhimurium = test: Cytotoxicity in Salmonella typhimurium TA100 at 1.5 to 5000 ug/plate in presence of S9 fraction; format: organism-based; settings: salmonella enterica subsp. enterica serovar typhimurium
In short: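 Ames reverse mutation test by direct plate incorporation in S. typhimurium TA98 and TA100, with or without Aroclor 1254-induced rat liver S9 mix. Compound in DMSO at 1.5–5000 µg/plate, plated in top agar, incubated 37 °C for about 50 h, then revertant colonies counted. Plates were checked for precipitation and cytotoxicity. A positive was a reproducible, dose-related increase in revertants of more than 2-fold.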

[1] = Clearance in Sprague-Dawley rat at 3 mg/kg, iv and 10 mg/kg, po; format: ADME, organism-based; settings: in vivo
In short: (§1)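 Male ICR mice and 7-week-old SD rats received a 3 mg/kg intravenous bolus or a 10 mg/kg oral gavage dose. Plasma was deproteinized with acetonitrile (2 volumes) and compound measured by HPLC. Parameters came from noncompartmental analysis.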

[2] = Volume of distribution at steady state in ICR mouse at 3 mg/kg, iv and 10 mg/kg, po; format: ADME, organism-based; settings: in vivo, read-out: Vdss
In short: (§2)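 Male ICR mice and 7-week-old SD rats received a 3 mg/kg iv bolus or a 10 mg/kg oral gavage dose. Plasma was precipitated with 2 volumes of acetonitrile and analysed by HPLC. Parameters came from noncompartmental analysis.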

[3] = Volume of distribution at steady state in Sprague-Dawley rat at 3 mg/kg, iv and 10 mg/kg, po; format: ADME, organism-based; settings: in vivo, read-out: Vdss; in short: as §2
[4] = Mean residence time in ICR mouse at 3 mg/kg, iv and 10 mg/kg, po; format: ADME, organism-based; settings: in vivo; in short: as §2
[5] = Mean residence time in Sprague-Dawley rat at 3 mg/kg, iv and 10 mg/kg, po; format: ADME, organism-based; settings: in vivo; in short: as §2
[6] = Elimination half life in Sprague-Dawley rat at 3 mg/kg, iv and 10 mg/kg, po; format: ADME, organism-based; settings: in vivo, read-out: beta t1/2 (converted); in short: as §1
[7] = AUC in ICR mouse at 3 mg/kg, iv and 10 mg/kg, po; format: ADME, organism-based; settings: plasma; in short: as §1
[8] = Cmax in female Sprague-Dawley rat at 1000 mg/kg, po measured on day 1; format: ADME, organism-based; set-up: dose 1000 mg/kg, route oral; settings: in vivo
In short: (§3)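 Sprague–Dawley rats, 5 weeks old at arrival, both sexes. Given the compound by oral gavage once daily for 14 days at 0, 250, 500 or 1000 mg/kg/day, with 0.5% methylcellulose as vehicle. Toxicokinetic parameters were determined on Day 1 and Day 14.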

[9] = Cmax in female Sprague-Dawley rat at 1000 mg/kg, po measured on day 14; format: ADME, organism-based; set-up: dose 1000 mg/kg, route oral; settings: in vivo; in short: as §3
[10] = AUC (0 to t) in male Sprague-Dawley rat at 250 mg/kg, po measured on day 14; format: ADME, organism-based; set-up: dose 250 mg/kg, route oral; settings: plasma; in short: as §3
[11] = AUC (0 to t) in male Sprague-Dawley rat at 1000 mg/kg, po measured on day 1; format: ADME, organism-based; set-up: dose 1000 mg/kg, route oral; settings: plasma; in short: as §3
Rattus norvegicus = test: Toxicity in Sprague-Dawley rat assessed as seminiferous tubule degeneration at 250 to 1000 mg/kg, po by hematoxylin and eosin staining-based microscopy; format: organism-based; set-up: dose 250-1000 mg/kg, route oral; settings: in vivo
In short: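 Sprague–Dawley rats of both sexes, 5 weeks old at arrival, received daily oral gavage at 0, 250, 500 or 1000 mg/kg/day for 14 days. Vehicle was 0.5% methylcellulose at 10 mL/kg. Toxicokinetics were taken on Day 1 and Day 14. Necropsy was by Day 15. Testis was fixed in modified Davidson's fixative, paraffin-sectioned and H&E-stained, with histopathology on control and high-dose groups only.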

MIN6 = test: Increase in 11 mM glucose-stimulated insulin secretion in mouse MIN6 cells measured for 1 hr by ELISA; format: functional
[12] = Increase in 11 mM glucose-stimulated insulin secretion in Sprague-Dawley rat Pancreatic islet measured for 1 hr by ELISA; format: functional
In short: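 Islets isolated from male Sprague–Dawley rat pancreas, five per well. Islets were pre-incubated 30 min in HEPES-buffered Krebs–Ringer buffer (pH 7.4) with low glucose, then moved to the same buffer with glucose (11 mM) plus test compound. Static incubation ran at 37 °C in a shaking waterbath under 5% CO₂. Buffer was sampled at 1 h, insulin measured by ELISA, and reported as % increase versus control.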

Mus musculus [13] = test: Antidiabetic activity in glucose-treated C57BL/J6 db/db mouse assessed as reduction of glucose AUC at 30 to 100 mg/kg, po administered for 2 weeks preincubated for 30 mins followed by glucose challenge measured after 30 to 180 mins by oral glucose tolerance test relative to control; format: functional; set-up: scale not given: the % may be the effect or the level left
In short: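 Oral glucose tolerance test. Mice: eight-week-old male C57BL/6 or ten-week-old male C57BLKS/J db/db, fasted overnight with water. Compound or 0.5% methylcellulose vehicle given orally, then an oral 2 g/kg glucose challenge 30 min later. Tail-tip blood glucose was read just before and at 30, 60, 90, 120 and 180 min. AUC was calculated from the time–glucose curve; n = 6.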

Cytochrome P450 2B6 = biological target: T1, Cytochrome P450 2B6 (Homo sapiens, UniProt P20813); test: Inhibition of CYP2B6 in human liver microsomes; format: ADME
T1 sequence (P20813 whole entry): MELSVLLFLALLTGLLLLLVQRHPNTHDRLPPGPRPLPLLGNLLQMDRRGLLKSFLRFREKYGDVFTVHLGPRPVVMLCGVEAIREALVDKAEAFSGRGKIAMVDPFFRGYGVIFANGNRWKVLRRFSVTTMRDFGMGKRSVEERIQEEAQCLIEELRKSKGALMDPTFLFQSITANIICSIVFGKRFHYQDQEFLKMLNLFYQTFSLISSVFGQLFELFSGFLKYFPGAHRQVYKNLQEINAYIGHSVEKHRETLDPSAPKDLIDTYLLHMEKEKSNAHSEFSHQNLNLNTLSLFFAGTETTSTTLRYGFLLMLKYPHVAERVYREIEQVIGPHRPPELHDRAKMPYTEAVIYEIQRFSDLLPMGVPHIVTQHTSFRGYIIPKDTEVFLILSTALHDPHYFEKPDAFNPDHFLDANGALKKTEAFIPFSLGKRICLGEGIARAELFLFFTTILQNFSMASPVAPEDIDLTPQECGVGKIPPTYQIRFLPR
In short: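 Pooled human liver microsomes at 0.25 mg/mL, each with a CYP-selective substrate and test compound up to 25 µM, preincubated at 37 °C. It is stopped on ice with ice-cold acetonitrile and centrifuged, and the supernatant is analysed by LC–MS/MS.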

Mus musculus [14] = test: Toxicity in C57BL/J6 db/db mouse assessed as effect on body weight at 50 mg/kg, po; format: organism-based; set-up: dose 50 mg/kg, route oral; settings: in vivo
[15] = Metabolic stability in dog liver microsomes assessed as compound remaining after 1 hr relative to control; format: ADME, Canis lupus familiaris; settings: read-out: Stability
In short: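 Liver microsomes from mouse, dog or human were incubated with compound for 1 h, and the percentage of compound remaining was determined.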

clearance [1]: 9.83 mL/min/kg | Vd [2]: 0.18 L/kg | Vd [3]: 0.21 L/kg | MRT [4]: 55.2 min | MRT [5]: 22.2 min | half-life [6]: 18 min | AUC [7]: 11900 ng·h/mL | Cmax [8]: 7590 ng/mL | Cmax [9]: 5210 ng/mL | AUC(0-t) [10]: 8180 ng·h/mL | AUC(0-t) [11]: 35400 ng·h/mL | inhibition (INH) (Cytochrome P450 2B6): Not Active | remaining at 1 h [15]: > 60%
SMILES: COCCOCn1ccc(NC(=O)c2cc(Oc3ccc(S(C)(=O)=O)cc3)cc(-c3ncccc3C)c2)n1
Activity (Salmonella typhimurium): Non-toxic | Activity (Rattus norvegicus): Non-toxic | fold change (FC) (MIN6): 9 | fold change (FC) [12]: 3 | Activity (Mus musculus [13]): 39.8% | Activity (Mus musculus [14]): Non-toxic
